A short description of data set [1]: Tmax in ICR mouse at 5 mg/kg, po measured up to 24 hrs by LC-MS/MS analysis. The data set is classed as ADME, organism-based. As to conditions: in vivo. In outline: (§1)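 Male ICR mice, single oral gavage (3 or 5 mg/kg) in 5% DMSO/10% solutol/85% saline, three mice per group. Separate IV tail-vein bolus group (1 or 2 mg/kg) in the same vehicle. Blood sampled at 0.083–24 h, one sample per mouse, plasma diluted threefold and analysed by LC–MS/MS; noncompartmental parameters.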

Data set [2] addresses Protein cereblon/Androgen receptor (Homo sapiens, UniProt P10275+Q96SW2). The data set can be described thus: Protac activity at CRBN/AR in human VCaP cells assessed as induction of AR degradation measured after 24 hrs by western blot analysis. (In general: Immunoblotting shows a protein as a band on a membrane.)
The subject of data set [3] is VCaP. Description: Growth inhibition of human VCaP cells assessed as cell viability measured after 4 days in presence of R1881 by WST-8 assay. The data set is classed as functional, cell-based. As to conditions: 96 h. In outline:
(§2)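 LNCaP and VCaP cells exposed to compounds for 4 days in charcoal-stripped medium containing 0.1 nM R1881; viability read by WST-8 assay.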
A general note: Tetrazolium dyes change colour on reduction, which living cells bring about.

The subject of data set [4] is LNCaP. Description: Growth inhibition of human LNCaP cells assessed as cell viability measured after 4 days in presence of R1881 by WST-8 assay. The data set is classed as functional, cell-based. As to conditions: 96 h. In outline:
as §2

For data set [5], the system named is VCaP. The data set can be described thus: Suppression of PSA gene expression in human VCaP cells assessed as mRNA level treated for 24 hrs by qRT-PCR analysis. It is filed as functional, cell-based. As to conditions: dose 1-1000 nM. In outline:
(§3)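 VCaP and LNCaP cells treated 24 h; PSA (KLK3) and TMPRSS2 mRNA quantified by TaqMan qRT-PCR, comparative CT method relative to GAPDH and then vehicle control.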
For orientation: Quantitative PCR measures a nucleic acid by following its amplification.

Data set [6] deals with VCaP. Description: Suppression of TMPRSS2 gene expression in human VCaP cells assessed as mRNA level treated for 24 hrs by qRT-PCR analysis. As to conditions: dose 1-1000 nM. It is filed as functional, cell-based. In outline: as §3
Data set [7] relates to LNCaP. The data set can be described thus: Suppression of PSA gene expression in human LNCaP cells assessed as mRNA level treated for 24 hrs by qRT-PCR analysis. The data set is classed as functional, cell-based. The following applies: dose 1-1000 nM. In outline:
as §3

For data set [8], the system named is LNCaP. The data set can be described thus: Suppression of TMPRSS2 gene expression in human LNCaP cells assessed as mRNA level treated for 24 hrs by qRT-PCR analysis. The data set is classed as functional, cell-based. The following applies: dose 1-1000 nM. In outline:
as §3

A short description of data set [9]: Oral bioavailability in ICR mouse at 5 mg/kg measured up to 24 hrs by LC-MS/MS analysis. The following applies: in vivo. The data set is classed as ADME, organism-based. In outline:
as §1

For data set [10], the system named is Mus musculus. Description: Reduction in AR protein level in tumor of human VCaP cells xenografted in SCID mouse at 20 mg/kg, po single dose measured after 24 hrs by Western blot analysis. The data set is classed as functional, organism-based. In outline: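 SCID mice bearing VCaP xenografts given one oral dose of 20 mg/kg; tumors harvested at 6 and 24 h after dosing and AR protein measured by Western blot with GAPDH loading control.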

The nature of data set [11]: Plasma concentration in human VCaP cells xenografted in SCID mouse at 20 mg/kg, po single dose measured after 6 hrs by LC-MS/MS analysis. The data set is classed as ADME, organism-based. In outline:
(§4)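 Single oral gavage, 20 mg/kg in 100% PEG200, to male SCID mice bearing one VCaP tumor each (about 200 mm³). Plasma and tumor taken at 6 and 24 h, three mice per time point. Tumors frozen, ground in liquid nitrogen, homogenized in water/acetonitrile 4:1, precipitated with cold acetonitrile; analysis by positive-ion MRM LC–MS/MS.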

A short description of data set [12]: Plasma concentration in human VCaP cells xenografted in SCID mouse at 20 mg/kg, po single dose measured after 24 hrs by LC-MS/MS analysis. The data set is classed as ADME, organism-based. In outline:
as §4

The nature of data set [13]: Drug uptake in human VCaP cells xenografted in SCID mouse tumor tissue at 20 mg/kg, po single dose measured after 6 hrs by LC-MS/MS analysis. The following applies: in vivo. The data set is classed as ADME, organism-based, Neoplasm. In outline:
as §4

Data set [14] in a line: Drug uptake in human VCaP cells xenografted in SCID mouse tumor tissue at 20 mg/kg, po single dose measured after 24 hrs by LC-MS/MS analysis. The data set is classed as ADME, organism-based, Neoplasm. The following applies: in vivo. In outline: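 Male CB17 SCID mice carried subcutaneous VCaP xenografts, implanted as 5 × 10⁶ cells in Matrigel, grown to about 200 mm³. Mice received a single oral gavage of 20 mg/kg in 100% PEG200. Tumors were collected at 6 and 24 h, three mice per time point, and frozen. They were homogenized in water/acetonitrile 4:1, protein-precipitated with cold acetonitrile, and assayed by LC-MS/MS (positive-ion MRM). Values are mean ± SD.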

The test system of data set [15] is Mus musculus. The data set can be described thus: Reduction in AR protein level in human VCaP cells xenografted in SCID mouse tumor tissue at 10 mg/kg, po for 3 days measured after 3 to 24 hrs of treatment by Western blot analysis. It is filed as functional, organism-based. The following applies: time 3.0 day. In outline:
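SCID mice with VCaP xenografts gavaged 10 mg/kg daily for 3 days; tumors collected at 3, 6 and 24 h after the last dose for Western blot of AR, GAPDH as loading control.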

A short description of data set [16]: Reduction in PSA gene expression in human VCaP cells xenografted in SCID mouse tumor tissue assessed as reduction in mRNA level at 10 mg/kg, po for 3 days measured after 3 hrs of treatment by […]. It is filed as functional. The following applies: 72 h, time 3 day. In outline:
(§5)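 VCaP xenograft-bearing SCID mice dosed orally at 10 mg/kg daily for 3 days; tumors taken 3 h after the last dose. PSA, TMPRSS2 and FKBP5 mRNA measured by TaqMan qRT-PCR, comparative CT normalized to GAPDH and to vehicle control.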

The nature of data set [17]: Reduction in TMPRSS2 gene expression in human VCaP cells xenografted in SCID mouse tumor tissue assessed as reduction in mRNA level at 10 mg/kg, po for 3 days measured after 3 hrs of treatment by […]. It is filed as functional. As to conditions: 72 h, time 3 day. In outline: as §5
Data set [18] in a line: Reduction in FKBPS gene expression in human VCaP cells xenografted in SCID mouse tumor tissue assessed as reduction in mRNA level at 10 mg/kg, po for 3 days measured after 3 hrs of treatment by […]. It is filed as functional. As to conditions: 72 h, time 3 day. In outline:
as §5

In data set [19] the test system is VCaP. Description: Antitumor activity against human VCaP cells xenografted in SCID mouse assessed as tumor growth inhibition at 40 mg/kg, po measured on day 21 relative to control. The following applies: 504 h, read-out: TGI. It is filed as functional. In outline:
(§6)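 Male CB17 SCID mice implanted s.c. with 5 × 10⁶ VCaP cells in Matrigel; at average tumor volume 150 mm³, size-matched and randomized, seven per group. Oral gavage daily for 21 days in 100% PEG200. Tumors measured 2–3 times weekly, volume = length × width²/2; TGI (%) = (Vc − Vt)/(Vc − Vo) × 100 using group medians at start and end.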

The test system of data set [20] is VCaP. The data set can be described thus: Antitumor activity against human VCaP cells xenografted in SCID mouse assessed as tumor growth inhibition at 10 mg/kg, po measured on day 21 relative to control. The data set is classed as functional. As to conditions: 504 h, read-out: TGI. In outline: as §6
The test system of data set [21] is VCaP. The data set can be described thus: Antitumor activity against human VCaP cells xenografted in SCID mouse assessed as tumor growth inhibition at 20 mg/kg, po measured on day 21 relative to control. The following applies: 504 h, read-out: TGI. It is filed as functional. In outline: as §6
Data set [22] can be described thus: Toxicity in SCID mouse xenografted with human VCaP cells assessed as weight loss at 40 mg/kg, po measured on day 21. It is filed as organism-based. As to conditions: in vivo. In outline:
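Male CB17 SCID mice bearing s.c. VCaP xenografts, randomized at about 150 mm³ (seven per group), gavaged daily for 21 days in 100% PEG200; body weights recorded 2–3 times per week to follow maximum weight loss.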

Structures are written as SMILES. The source made the active and inactive calls. The calls are words filed in the database; no cut-off is given here. Where only a bound is given, the exact number is not on record here.

Protein cereblon/Androgen receptor, sequence (P10275 whole entry): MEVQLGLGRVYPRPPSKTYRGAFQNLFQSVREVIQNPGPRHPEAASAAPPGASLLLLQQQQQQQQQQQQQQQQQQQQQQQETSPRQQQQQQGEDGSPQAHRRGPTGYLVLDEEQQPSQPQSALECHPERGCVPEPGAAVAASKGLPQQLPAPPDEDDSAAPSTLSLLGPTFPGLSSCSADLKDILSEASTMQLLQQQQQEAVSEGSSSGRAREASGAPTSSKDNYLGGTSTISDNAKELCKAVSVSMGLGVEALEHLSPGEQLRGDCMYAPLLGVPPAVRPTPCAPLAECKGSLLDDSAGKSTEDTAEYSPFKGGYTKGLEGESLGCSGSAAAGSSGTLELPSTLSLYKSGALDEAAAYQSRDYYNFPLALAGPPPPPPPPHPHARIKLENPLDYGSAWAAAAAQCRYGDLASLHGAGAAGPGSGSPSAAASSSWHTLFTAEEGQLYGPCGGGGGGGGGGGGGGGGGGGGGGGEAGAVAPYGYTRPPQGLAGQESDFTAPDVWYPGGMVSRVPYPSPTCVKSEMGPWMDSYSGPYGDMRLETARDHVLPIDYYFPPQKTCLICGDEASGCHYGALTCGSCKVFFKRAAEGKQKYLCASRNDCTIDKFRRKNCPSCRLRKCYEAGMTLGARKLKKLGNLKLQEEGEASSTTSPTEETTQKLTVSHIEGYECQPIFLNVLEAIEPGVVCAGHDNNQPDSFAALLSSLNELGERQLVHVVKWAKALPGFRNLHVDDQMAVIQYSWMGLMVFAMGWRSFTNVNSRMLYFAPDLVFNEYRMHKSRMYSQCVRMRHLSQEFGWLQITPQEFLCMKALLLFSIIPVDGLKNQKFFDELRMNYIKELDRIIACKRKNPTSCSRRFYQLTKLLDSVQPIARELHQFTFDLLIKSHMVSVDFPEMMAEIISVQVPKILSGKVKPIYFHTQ
Protein cereblon/Androgen receptor, sequence (Q96SW2 whole entry): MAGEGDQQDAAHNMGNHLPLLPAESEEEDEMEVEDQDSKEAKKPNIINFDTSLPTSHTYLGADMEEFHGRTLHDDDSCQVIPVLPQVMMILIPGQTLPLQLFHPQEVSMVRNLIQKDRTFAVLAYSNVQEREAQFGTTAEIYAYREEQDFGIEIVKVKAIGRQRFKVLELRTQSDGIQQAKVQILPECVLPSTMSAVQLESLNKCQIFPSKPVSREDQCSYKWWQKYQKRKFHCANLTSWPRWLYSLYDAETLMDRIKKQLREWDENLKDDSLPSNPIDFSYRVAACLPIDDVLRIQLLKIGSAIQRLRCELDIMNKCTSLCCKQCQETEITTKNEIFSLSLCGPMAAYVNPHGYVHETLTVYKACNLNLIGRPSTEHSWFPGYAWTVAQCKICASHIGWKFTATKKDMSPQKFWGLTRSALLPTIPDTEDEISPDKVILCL

One may read the Tmax as the time from dosing to the highest level. The EC50 is the concentration that produces a half-maximal response. The term IC50 denotes the concentration at which inhibition is half-maximal. Consider `CC1(C)[C@H](NC(=O)c2ccc(N3CCN(CC4CCN(c5ccc6c(c5)C(=O)N(C5CCC(=O)NC5=O)C6=O)CC4)CC3)cc2)C(C)(C)[C@H]1Oc1ccc(C#N)c(Cl)c1` (some centres not stated), for which the time of peak concentration (Tmax) in data set [1] amounted to 4.7 h. For the same compound, the EC50 in data set [2] stood at 0.3 nM. Also, the half-maximal inhibitory concentration (IC50) in the data set on VCaP [3] was 4 nM; in the data set on LNCaP [4], 5 nM. Further, the Activity result in the data set on VCaP [5] is “Dose-Dependent Effect”; in the data set with VCaP [6] it was “Dose-Dependent Effect”; with LNCaP [7] it was “Dose-Dependent Effect”; with LNCaP [8], “Dose-Dependent Effect”; in data set [22], not above 5%. In addition, in data set [9], the F was 67%. Besides, the result with Mus musculus [10] and in the data set on Mus musculus [15] was Active. For the same compound, the concentration at 6 h in data set [11] was 1510 ng/mL. For the same compound, in data set [12], the concentration at 24 h amounted to 1660 ng/mL. Also, the values for the Drug uptake in data set [13] and in data set [14] were 635 ng/g and 1510 ng/g, respectively. Also, the inhibition in vivo at 10 mg/kg in data set [16] was more than 50%; in data set [17], more than 50%; in data set [18] it was more than 50%; in the data set with VCaP [20] it was 46%. The inhibition in vivo at 40 mg/kg in the data set on VCaP [19] was 63%. In addition, the inhibition in vivo at 20 mg/kg in the data set with VCaP [21] came to 69%.

Values taken from ChEMBL document CHEMBL4842367, “Strategies toward Discovery of Potent and Orally Bioavailable Proteolysis Targeting Chimera Degraders of Androgen Receptor for the Treatment of Prostate Cancer” (J Med Chem, 2021).
